Assay outcomes: PubChem BioAssay, several laboratories
Shown are actives, neighbours in structure and some others; about 1.9% of the full set was active somewhere.
ROMK primary – modulators of human ROMK potassium channel; P48048; Tet-inducible ROMK, thallium flux fluorescence; actives lie on both sides; B-score at 10 µM; hit rate 2% among 130,000;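 active = signal ratio slope over the read window, or its plate-corrected B-score, at least 3 SD from the plate mean, either direction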;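 note: B-score of the F/F0 ratio slope over 7 to 12 s after thallium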
Target sequence (P48048 whole entry, looked up): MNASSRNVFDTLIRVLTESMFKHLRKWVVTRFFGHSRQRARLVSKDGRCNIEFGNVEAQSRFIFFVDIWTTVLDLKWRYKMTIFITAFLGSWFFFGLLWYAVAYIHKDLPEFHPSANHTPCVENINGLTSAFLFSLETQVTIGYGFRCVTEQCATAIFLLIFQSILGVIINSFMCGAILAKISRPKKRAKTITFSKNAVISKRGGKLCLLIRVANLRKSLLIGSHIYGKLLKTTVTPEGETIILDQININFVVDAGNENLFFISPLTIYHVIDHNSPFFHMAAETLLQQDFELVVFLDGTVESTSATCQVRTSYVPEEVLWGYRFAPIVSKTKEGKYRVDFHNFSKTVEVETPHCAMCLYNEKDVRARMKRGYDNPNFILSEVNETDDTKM
bCat nuc transl – beta-catenin nuclear translocation modulation. HeLa beta-catenin nuclear translocation, immunofluorescence imaging. nuclear translocation activity, % at 5 µM. AID 1665. hit rate 0.3% among 190,000;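 active = nuclear translocation activity above 50% at 5 µM, with a well cell count of 50 or more; inconclusive = wells under 50 cells across six images, flagged as toxic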;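 note: per-cell ratio of nuclear to cytoplasmic median beta-catenin stain intensity; plate controls were DMSO negative control for no effect and GSK-3 inhibitor IX positive control for full effect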
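test system = HeLa cells, endogenous beta-catenin | dosing = single 5 µM dose plus 0.02–20 µM confirmation series | times = compound treatment 24 h, 37°C, 5% CO2 | technique = beta-catenin immunofluorescence imaging with DAPI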
MT stabilize HCS – microtubule stabilizers in HeLa cells. HeLa tubulin immunostaining HCS, 24 h; share of cells brighter than vehicle mean+2SD. hit rate 0.83% among 200,000. % tubulin-high responders, % at 10 µM;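 active = plate Z-score above 3 for both tubulin-high and condensed-nucleus cell shares, with cell loss under 80%, at 10 µM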;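 note: anti alpha tubulin signal scored within the nucleus-defined area of each cell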
ROMK retest – confirmation of human ROMK potassium channel modulators. normalized thallium flux (F/F0 slope) at 10 µM. ROMK thallium flux, fluorescence ratio; active compounds read low. shares compounds with ROMK primary. hit rate 54% among 3,000;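 active = Flux at 10 µM at least 3 SD below or above vehicle control mean in one or both replicates; inconclusive = no clear call, values can overlap the other calls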
* marks the source's active call; other numbers are inactive results; ? = inconclusive; / = no result given.

SMILES	ROMK primary	bCat nuc transl	MT stabilize HCS	ROMK retest
Cc1onc(-c2c(Cl)cccc2Cl)c1COC(=O)c1ccc(Cl)cc1[N+](=O)[O-]	/	1	/	/
CCn1c(-c2ccccc2Cl)nn(CC(=O)Nc2ccccc2C)c1=S	/	0	2	/
Cc1ccccc1C(=O)Nc1ccc(-c2nnc(SC(C)C(=O)O)n2C)cc1 (centres undefined)	/	0	/	0.079
COc1ccc2[nH]c(-c3cccc(F)c3)cc(=O)c2c1	4*	/	13	0.095
C=CS(=O)(=O)c1ccc(Oc2ccc(S(=O)(=O)C=C)cc2)cc1	-5.8*	1	2	0.041*
O=C(c1ccco1)N1c2ccccc2Sc2ccccc21	/	-1	4	/
Cc1cc(C)n(-c2nc(NCCN(C)C)c3c4c(sc3n2)CCCC4)n1	/	16	/	?
Cn1c(O)c(N=Nc2ccc(F)cc2)c2ccccc21	-1.8	-1	2	/
COc1ccc2occ(C(=O)c3coc4ccc(O)c(CN(C)C)c34)c2c1	/	-1	2	0.061*
O=C(CSc1nnc(Cc2cccs2)n1Cc1ccco1)Nc1ccc(Cl)cc1Cl	-2.9	-2	3	/
Cc1cccc(CN2C[C@]34CC[C@@H](C[C@@H]3S2(=O)=O)O4)c1	/	0	/	/
CCCCNC(=O)/C=C/c1ccc(S(=O)(=O)Nc2ccc(OC)cc2)cc1	0.46	-5	8	/
CC(C)NC(=O)C1CCN(C2CCN(Cc3ccc4cccc(F)c4n3)CC2)CC1	-0.18	2	4	/
COc1ccc(CNCCC(c2ccc(F)cc2)c2ccc(OC)cc2)cc1 (centres undefined)	-4.2*	-3	3	0.053*
COc1ccc(Cn2nc(-c3ccccc3)c(N3CCCCC3)cc2=O)cc1	-4.4*	0	2	?
COc1cccc(-c2cc(-c3cccnc3)c(C#N)c(N)n2)c1	1.7	-1	/	/
COc1ccc(C2C(C(=O)c3ccccc3)=C(C)Nc3nc4ccccc4n32)cc1OC (centres undefined)	0.62	-2	5	/
CC1=C(C)CC(C(=O)Nc2ccc(C(=O)N3CCOCC3)cc2)C(C(=O)O)C1 (centres undefined)	0.37	0	3	/
Cc1sc2nc(CN3CCN(c4ccc(O)cc4)CC3)[nH]c(=O)c2c1C	/	0	/	/
COc1ccc(N=C/C=C2\C=C(c3ccccc3)OC(C)(C)O2)cc1	/	/	2	/
COc1ccc(N2CCN(CC(O)COc3ccc4c(c3)CCC4)CC2)cc1 (centres undefined)	-4.5*	/	1	0.061*
N/C(=N\O)c1ccccc1N1CCCCC1	0.25	-2	1	/
COc1cc(OC)cc(C(=O)N[C@H](C(=O)NCc2ccco2)C(C)C)c1	1.8	5	3	/
CC(C)c1ccc(-n2c(-c3ccccc3)c[n+]3c2CCc2ccccc2-3)cc1	-6*	2	3	0.041*
COc1cc2oc3ccccc3c2cc1N(CC(=O)N(C)C)S(=O)(=O)c1ccc(C)cc1	0.01	-3	2	/
SMILES	ROMK primary	bCat nuc transl	MT stabilize HCS	ROMK retest
Cc1cc(C)cc(C(=O)NN2CCOCC2)c1	/	-2	1	/
COc1ccc(N2C(=O)CS/C2=N\C(=S)Nc2ccccc2)cc1	/	-1	/	/
COc1ccc(S(=O)(=O)N2CCOCC2)cc1C(C)C	/	-2	2	/
COc1ccc(NC(=O)c2nc[nH]c2C(=O)Nc2ccccc2C)cc1	/	80*	54*	/
C=CCn1c(SCC(=O)Nc2cc(NC(C)=O)ccc2OC)nnc1-c1ccccn1	-0.43	-2	6	/
COc1ccc2oc(=O)c(-c3nnc(N)s3)cc2c1	-0.73	-3	3	/
O=C1/C(=C/c2ccncc2)CCc2ccccc21	-1.7	1	/	/
O=C(COc1ccc(Oc2ccccc2)cc1)NCc1cn2ccccc2n1	2.9*	2	10	0.081
COc1ccc(Br)cc1CN(C)CC(=O)NCCc1ccccc1	-0.81	0	2	/
CN(CCOc1ccc(Cl)cc1)c1ccc(S(=O)(=O)N2CCCCC2)cn1	-4.4*	-2	2	?
COc1ccc(OC)c(C(=O)CSc2nccc(-c3ccc(Br)cc3)n2)c1	/	-1	2	/
CCCCN(CC)c1nc(N)c(C#N)c(CC#N)c1C#N	-3.1*	/	1	0.055*
Cc1c(N/N=C(\C#N)C(=O)c2ccc(Cl)cc2)c(=O)n(-c2ccccc2)n1C	-1.1	1	1	/
CCN(CC)CCCNC(=S)N(Cc1ccco1)Cc1cc2cc3c(cc2[nH]c1=O)OCCO3	/	/	3	/
Cn1cccc1-c1cc(C(=O)N/N=C/c2cccc(O)c2)[nH]n1	-0.76	0	6	/
COc1ccc(C2=CC(c3ccc(C)cc3)n3nnnc3N2)cc1 (centres undefined)	-4.4*	-4	7	?
Cc1ccc(S(=O)(=O)NC(CN2CCOCC2)=NCCNS(=O)(=O)c2ccccc2)cc1	-0.67	-1	3	/
CC12CCC(C/C1=N\N=C1\NC(=O)/C(=C\c3ccc(Cl)cc3)S1)C2(C)C (centres undefined)	1.3	-1	2	/
O=c1[nH]c(Nc2ccccc2)cc2ccccc12	-3.3*	0	4	0.064*
CC(C)(C)NC(=O)CN(C(=O)CSc1nnc(COc2ccccc2)o1)c1cccc(F)c1	-2.7*	-4	1	?
CCNS(=O)(=O)c1ccc(Br)c(OC)c1	-0.33	/	2	/
Cc1ccc(CSc2ncn(-c3ccccc3)n2)cc1	0.29	-10	2	/
Cc1cc(C)cc(OCc2ccc(C(=O)N3N=C(C(F)F)CC3(O)C(F)F)o2)c1 (centres undefined)	3*	-1	2	0.08
Cc1cccc(OCCn2c(CCCO)nc3ccccc32)c1	-2.8*	0	4	0.059*
COc1ccc(C(=O)N2CCN(c3cccc(Cl)c3)CC2)cc1	/	-2	2	/
SMILES	ROMK primary	bCat nuc transl	MT stabilize HCS	ROMK retest
Cc1ccc2nc(Cl)c(/C=N/Nc3ccc(C(=O)O)cc3)cc2c1	-0.38	1	/	/
CCC1Oc2ccc(C)cc2N(CC(=O)N(Cc2ccc(C)o2)C2CC(C)(C)NC(C)(C)C2)C1=O (centres undefined)	-6.9*	-1	4	0.059*
N#Cc1cnc(NOCc2ccc(Cl)cc2)nc1	-9.5*	-1	4	0.074
CCOc1ccc(/C=C/C(O)=C2/C(=O)NC3(C)CC2c2ccccc2O3)cc1OC (centres undefined)	-0.28	/	9	/
CCN(CC)c1ccc(/C=N/NC(=O)c2ccco2)c(O)c1	1.9	0	/	/
COc1cc(C(=O)Nc2ccc3c(c2)Cc2ccccc2-3)cc(OC)c1OC	0.14	6	5	/
O=[N+]([O-])c1ccc(S(=O)(=O)N2CCN(Cc3c[nH]c4ccccc34)CC2)cc1	-2.7*	-2	2	0.056*
CCOc1ccc2c(c1)/C(=C(\C(Cl)=C(Cl)Cl)[N+](=O)[O-])N2	-4.7*	-1	3	0.053*
CCSc1nnc(NC(=O)[C@@H](NC(=O)c2ccc(C(C)(C)C)cc2)C(C)C)s1	0.13	-1	3	/
CC(C)N(C(=O)CSc1nnnn1-c1ccc2c(c1)OCO2)C(C)C	0.82	0	2	/
CCOC(=O)C1(Cc2ccccc2)CCN(Cc2cn[nH]c2-c2ccccc2)CC1	-2.5*	0	1	0.056*
Cc1ccc(CN2CCN(/N=C/c3cc(Br)cc(Br)c3O)CC2)c(C)c1	0.66	0	4	/
Cc1ccc(C#CC[N+]2(CC#Cc3ccc(C)cc3)CCCCC2)cc1	-5.1*	-2	2	0.056*
O=C(CCCn1cnc([N+](=O)[O-])n1)Nc1cccc(O)c1	-0.24	1	2	/
CCCN(CCC)CCCNC(=S)Nc1ccc2nc3n(c(=O)c2c1)CCCCC3	/	/	3	/
